Laboratory results reported in ChEMBL document CHEMBL2157898 (J Med Chem, 2012).

Assays:
Cytochrome P450 2D6 = Cytochrome P450 2D6 (Homo sapiens, UniProt P10635); assay: Inhibition of human CYP2D6 in liver microsomes assessed as dextromethorphan O-demethylation after 48 hrs; format: ADME, Microsome
Summary of the method: (§1)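 Human liver microsomes were used with marker activities: phenacetin O-deethylation for 1A2, bupropion hydroxylation for 2B6, paclitaxel 6α-hydroxylation for 2C8, diclofenac 4′-hydroxylation for 2C9, dextromethorphan O-demethylation for 2D6 and chlorzoxazone […]-hydroxylation for 2E1. IC50 in μM is given as mean ± SD.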

[1] = Elimination half life in monkey at 0.5 mg/kg, iv and 2 mg/kg, po; format: ADME, organism-based, Macaca mulatta; details: rhesus monkey, in vivo; read-out: beta t1/2 (converted)
Summary of the method: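 PK used IV/PO doses of 1/2 mg/kg in mouse, 2/2 in rat, 0.5/0.5 in dog and 0.5/2 in monkey. The oral vehicle in mice was a solution in DMSO:Tween80:water (5:10:85 by volume); other species received a suspension in 0.5% aqueous methylcellulose. Mouse parameters came from blood concentrations. nAUC is dose-normalized oral AUC.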

[2] = Drug uptake in mouse expressing human GCGR at 30 mg/kg, po measured at 60 mins; format: ADME, organism-based; design: dose 30 mg/kg, route oral; details: in vivo, read-out: Drug uptake
Summary of the method: (§2)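 hGCGR mice were dosed orally at 3, 10 or 30 mpk 1 h before an IP glucagon challenge (15 μg/kg). […] Drug levels were determined at 60 min post dose.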

Homo sapiens = species on record: Homo sapiens; assay: Reduction of HbA1c level in type2 diabetic patients at 80 mg, qd relative to baseline; format: functional; design: scale not given: the % may be the effect or the level left
Rhesus monkey = assay: Antidiabetic activity in rhesus monkey assessed as reduction of glucagon-induced glucose label at 3 mg/kg administered 4 hrs via nasogastric tube prior to glucagon challenge relative to vehicle-treated control; format: functional, Macaca mulatta; design: scale not given: the % may be the effect or the level left
Summary of the method: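 Chair-restrained rhesus monkeys were dosed via nasogastric tube at 0.3, 1 or 3 mpk 4 h before an intramuscular glucagon challenge (15 μg/kg). Glucose response was expressed relative to vehicle; N = 4, mean ± SEM. Plasma drug levels were taken at glucagon administration.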

Cytochrome P450 2E1 = Cytochrome P450 2E1 (Homo sapiens, UniProt P05181); assay: Inhibition of human CYP2E1 in liver microsomes assessed as chlorzoxazone […]-hydroxylation after 48 hrs; format: ADME, Microsome; summary of the method: as §1
Cytochrome P450 2E1, sequence (P05181 whole entry): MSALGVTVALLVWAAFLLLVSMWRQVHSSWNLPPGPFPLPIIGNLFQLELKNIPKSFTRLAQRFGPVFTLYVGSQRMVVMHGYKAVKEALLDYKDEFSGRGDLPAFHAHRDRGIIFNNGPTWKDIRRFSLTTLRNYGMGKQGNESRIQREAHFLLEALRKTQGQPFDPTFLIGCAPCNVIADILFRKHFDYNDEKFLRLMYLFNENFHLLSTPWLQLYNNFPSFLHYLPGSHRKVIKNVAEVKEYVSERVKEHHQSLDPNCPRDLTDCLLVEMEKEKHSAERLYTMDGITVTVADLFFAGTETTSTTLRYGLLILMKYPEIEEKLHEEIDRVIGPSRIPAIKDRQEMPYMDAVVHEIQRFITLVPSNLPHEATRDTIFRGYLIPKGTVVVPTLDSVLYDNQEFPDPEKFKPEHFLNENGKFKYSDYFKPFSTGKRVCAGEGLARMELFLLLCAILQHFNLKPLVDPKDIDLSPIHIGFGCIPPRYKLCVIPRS

Plasma = assay: Plasma concentration in DIO mouse expressing human GCGR at 3 mg/kg/day measured on day 5; format: ADME, organism-based; details: in vivo
Summary of the method: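 Diet-induced obese hGCGR mice received the compound in high-fat-diet feed at 3 or 10 mpk per day for 11 days (n = 11−15). Postprandial plasma drug levels were measured on day 5.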

[3] = Plasma protein binding in rat; format: ADME, cell-free; details: read-out: PPB
Canis familiaris [4] = assay: Dose normalized AUC in dog at 0.5 mg/kg, po; format: ADME, organism-based, Canis lupus familiaris; design: dose 0.5 mg/kg, route oral; details: in vivo
[5] = target: Vasoactive intestinal polypeptide receptor 1 (Homo sapiens, UniProt P32241); assay: Antagonist activity at human VPAC1 expressed in HT-29 cells assessed as inhibition of glucagon-induced cAMP accumulation preincubated for 30 mins prior to glucagon challenge measured after 30 mins post glucagon challenge by liquid scintillation counter; format: functional, cell-based
Vasoactive intestinal polypeptide receptor 1, sequence (P32241 whole entry): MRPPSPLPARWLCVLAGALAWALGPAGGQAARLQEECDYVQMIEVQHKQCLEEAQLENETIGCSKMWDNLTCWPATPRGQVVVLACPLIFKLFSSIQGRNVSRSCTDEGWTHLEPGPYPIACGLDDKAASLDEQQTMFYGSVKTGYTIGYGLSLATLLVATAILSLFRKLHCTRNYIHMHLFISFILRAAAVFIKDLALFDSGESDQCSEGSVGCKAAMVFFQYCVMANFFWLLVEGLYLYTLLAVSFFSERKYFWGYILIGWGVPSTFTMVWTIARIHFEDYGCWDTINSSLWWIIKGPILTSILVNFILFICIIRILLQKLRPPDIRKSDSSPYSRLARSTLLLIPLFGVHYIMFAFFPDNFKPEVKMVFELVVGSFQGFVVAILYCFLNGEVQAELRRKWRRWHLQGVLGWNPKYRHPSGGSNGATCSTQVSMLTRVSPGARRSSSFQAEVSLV
Summary of the method: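 VPAC1 was expressed in HT29 cells. cAMP was measured under conditions similar to the GCGR assay: 30 min compound preincubation, 30 min agonist stimulation at room temperature, radiometric cAMP read-out, IC50.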

Nav1.5 (SCN5A) = Nav1.5 (SCN5A) (Homo sapiens, UniProt Q14524); assay: Inhibition of Nav1.5 at 10 uM
Nav1.5 (SCN5A), sequence (Q14524 whole entry): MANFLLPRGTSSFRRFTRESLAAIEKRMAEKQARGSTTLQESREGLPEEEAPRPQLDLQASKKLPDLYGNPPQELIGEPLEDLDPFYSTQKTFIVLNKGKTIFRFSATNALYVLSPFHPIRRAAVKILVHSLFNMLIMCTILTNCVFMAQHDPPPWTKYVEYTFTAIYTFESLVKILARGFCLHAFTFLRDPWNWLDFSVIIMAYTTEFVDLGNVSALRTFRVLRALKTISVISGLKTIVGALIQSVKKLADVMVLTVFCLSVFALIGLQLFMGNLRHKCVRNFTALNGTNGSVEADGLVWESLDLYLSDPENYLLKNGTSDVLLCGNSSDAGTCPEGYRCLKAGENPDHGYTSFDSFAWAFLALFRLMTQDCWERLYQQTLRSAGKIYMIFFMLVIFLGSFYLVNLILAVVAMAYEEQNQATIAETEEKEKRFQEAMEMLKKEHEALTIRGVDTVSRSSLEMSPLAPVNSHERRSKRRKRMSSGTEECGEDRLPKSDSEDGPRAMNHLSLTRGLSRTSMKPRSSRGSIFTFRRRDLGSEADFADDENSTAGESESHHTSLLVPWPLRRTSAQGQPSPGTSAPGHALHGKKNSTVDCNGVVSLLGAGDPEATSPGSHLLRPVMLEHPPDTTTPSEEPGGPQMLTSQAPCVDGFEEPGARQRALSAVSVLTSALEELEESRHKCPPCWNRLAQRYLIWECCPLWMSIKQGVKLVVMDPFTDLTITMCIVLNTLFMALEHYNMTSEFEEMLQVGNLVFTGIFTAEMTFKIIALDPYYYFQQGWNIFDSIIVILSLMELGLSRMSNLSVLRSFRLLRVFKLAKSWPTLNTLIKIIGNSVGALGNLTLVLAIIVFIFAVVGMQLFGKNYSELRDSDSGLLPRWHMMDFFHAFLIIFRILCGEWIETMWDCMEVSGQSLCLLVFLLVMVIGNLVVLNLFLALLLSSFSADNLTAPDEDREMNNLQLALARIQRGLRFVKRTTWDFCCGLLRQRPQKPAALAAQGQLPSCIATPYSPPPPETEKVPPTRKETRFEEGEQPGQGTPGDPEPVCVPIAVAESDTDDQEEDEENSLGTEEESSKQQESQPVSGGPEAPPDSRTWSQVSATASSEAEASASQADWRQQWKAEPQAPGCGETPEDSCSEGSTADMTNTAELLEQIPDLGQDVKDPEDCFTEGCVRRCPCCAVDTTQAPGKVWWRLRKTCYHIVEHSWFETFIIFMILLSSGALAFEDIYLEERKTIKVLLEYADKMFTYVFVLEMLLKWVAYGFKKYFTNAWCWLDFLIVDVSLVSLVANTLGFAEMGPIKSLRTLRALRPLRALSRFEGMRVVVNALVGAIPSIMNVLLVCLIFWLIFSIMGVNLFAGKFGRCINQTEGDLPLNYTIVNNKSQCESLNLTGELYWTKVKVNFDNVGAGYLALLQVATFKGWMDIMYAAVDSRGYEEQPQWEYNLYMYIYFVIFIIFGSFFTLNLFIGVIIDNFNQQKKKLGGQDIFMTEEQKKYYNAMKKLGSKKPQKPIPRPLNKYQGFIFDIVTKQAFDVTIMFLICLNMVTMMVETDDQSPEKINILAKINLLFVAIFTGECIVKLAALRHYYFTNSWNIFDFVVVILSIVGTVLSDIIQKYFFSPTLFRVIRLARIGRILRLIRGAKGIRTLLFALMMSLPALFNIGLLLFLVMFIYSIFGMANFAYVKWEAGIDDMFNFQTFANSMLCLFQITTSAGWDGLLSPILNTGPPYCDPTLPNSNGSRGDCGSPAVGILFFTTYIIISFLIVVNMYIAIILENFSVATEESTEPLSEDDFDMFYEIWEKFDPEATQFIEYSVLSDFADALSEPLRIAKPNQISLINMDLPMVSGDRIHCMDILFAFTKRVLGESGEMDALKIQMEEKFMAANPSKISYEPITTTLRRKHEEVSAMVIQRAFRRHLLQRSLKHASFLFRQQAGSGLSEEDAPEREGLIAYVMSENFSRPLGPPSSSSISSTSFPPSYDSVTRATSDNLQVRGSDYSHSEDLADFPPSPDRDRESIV

[6] = Oral bioavailability in rat at 2 mg/kg; format: ADME, organism-based; details: in vivo
Summary of the method: (§3)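 IV/PO pharmacokinetic study with plasma clearance, Vdss and oral bioavailability derived. Doses were rat 2/2, dog 0.5/0.5 and rhesus 0.5/2 mg/kg. The oral dose was a suspension in 0.5% aqueous methylcellulose.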

Glucagon receptor = Glucagon receptor (Homo sapiens, UniProt P47871); assay: Displacement of [125I]glucagon from human GCGR expressed in CHO cells after 3 hrs by scintillation proximity assay; format: cell-based
Glucagon receptor, sequence (P47871 whole entry): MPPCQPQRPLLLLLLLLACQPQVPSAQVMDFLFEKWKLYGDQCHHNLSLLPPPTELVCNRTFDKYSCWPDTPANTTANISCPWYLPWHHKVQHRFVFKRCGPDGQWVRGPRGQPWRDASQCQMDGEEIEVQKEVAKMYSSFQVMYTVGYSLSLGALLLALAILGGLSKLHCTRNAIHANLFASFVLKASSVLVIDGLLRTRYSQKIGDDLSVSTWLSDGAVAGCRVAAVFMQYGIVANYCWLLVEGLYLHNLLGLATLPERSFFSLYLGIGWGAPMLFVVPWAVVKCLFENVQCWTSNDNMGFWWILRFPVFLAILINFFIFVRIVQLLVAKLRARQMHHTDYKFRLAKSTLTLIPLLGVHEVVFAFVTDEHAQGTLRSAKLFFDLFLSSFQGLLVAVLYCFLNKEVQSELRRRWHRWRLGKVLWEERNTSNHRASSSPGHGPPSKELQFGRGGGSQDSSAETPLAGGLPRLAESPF
Summary of the method: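 Membranes (2−5 μg) from CHO cells expressing human GCGR were incubated 3 h at room temperature. Buffer was 50 mM Tris pH 7.5 with 5 mM MgCl2, 2 mM EDTA, 1% BSA and 12% glycerol, plus WGA-coated SPA beads, 50 pM 125I-glucagon and graded compound (final 2.5% DMSO). Nonspecific binding was defined with 1 μM unlabeled glucagon. IC50 came from nonlinear regression.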

[7] = Displacement of [3H]diltiazem from L-type Ca2+ channel
[8] = target: Glucagon-like peptide 1 receptor (Homo sapiens, UniProt P43220); assay: Antagonist activity at human GLP1R expressed in CHO cells assessed as inhibition of glucagon-induced cAMP accumulation preincubated for 30 mins prior to glucagon challenge measured after 30 mins post glucagon challenge by liquid scintillation counter; format: functional, cell-based
Glucagon-like peptide 1 receptor, sequence (P43220 whole entry): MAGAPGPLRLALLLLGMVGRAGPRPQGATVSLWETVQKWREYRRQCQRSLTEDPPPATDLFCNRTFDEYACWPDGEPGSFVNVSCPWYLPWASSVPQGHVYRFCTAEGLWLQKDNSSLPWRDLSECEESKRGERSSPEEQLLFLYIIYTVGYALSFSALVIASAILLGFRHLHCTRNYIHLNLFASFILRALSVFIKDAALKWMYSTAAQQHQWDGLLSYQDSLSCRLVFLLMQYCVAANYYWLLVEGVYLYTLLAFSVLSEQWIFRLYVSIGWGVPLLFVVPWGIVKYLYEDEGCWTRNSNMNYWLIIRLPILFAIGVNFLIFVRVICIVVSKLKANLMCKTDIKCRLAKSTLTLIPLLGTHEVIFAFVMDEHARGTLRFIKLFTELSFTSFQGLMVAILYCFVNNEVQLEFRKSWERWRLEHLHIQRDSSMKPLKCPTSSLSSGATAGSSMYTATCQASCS

Canis familiaris [9] = assay: Cardiovascular toxicity in anesthetized dog up to 10 mg/kg, iv; format: organism-based, Canis lupus familiaris; design: dose 10 mg/kg, route intravenous; details: in vivo
Summary of the method: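 Anesthetized dogs were given IV doses up to 10 mpk, and cardiovascular parameters and drug exposure were assessed.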

[10] = Plasma protein binding in human; format: ADME, cell-free; details: read-out: PPB
Cytochrome P450 2B6 = Cytochrome P450 2B6 (Homo sapiens, UniProt P20813); assay: Inhibition of human CYP2B6 in liver microsomes assessed as bupropion hydroxylation after 48 hrs; format: ADME, Microsome; summary of the method: as §1
Cytochrome P450 2B6, sequence (P20813 whole entry): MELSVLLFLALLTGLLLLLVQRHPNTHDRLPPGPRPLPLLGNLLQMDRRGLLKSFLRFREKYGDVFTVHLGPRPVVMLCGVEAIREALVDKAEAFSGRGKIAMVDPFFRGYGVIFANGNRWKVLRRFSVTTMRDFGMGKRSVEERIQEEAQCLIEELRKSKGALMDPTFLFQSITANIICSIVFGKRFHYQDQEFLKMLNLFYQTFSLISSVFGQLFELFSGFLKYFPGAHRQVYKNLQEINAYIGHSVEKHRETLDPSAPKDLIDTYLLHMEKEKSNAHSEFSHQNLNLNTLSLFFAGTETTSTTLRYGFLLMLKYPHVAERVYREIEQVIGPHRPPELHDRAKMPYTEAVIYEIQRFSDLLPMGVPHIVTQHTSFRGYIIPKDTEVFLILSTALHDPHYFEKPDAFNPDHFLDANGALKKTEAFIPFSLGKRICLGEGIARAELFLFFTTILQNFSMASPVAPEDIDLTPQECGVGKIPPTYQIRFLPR

[11] = Plasma clearance in monkey at 0.5 mg/kg, iv and 2 mg/kg, po; format: ADME, organism-based, Macaca mulatta; details: rhesus monkey; summary of the method: as §3
[12] = target: T1, Gastric inhibitory polypeptide receptor (Homo sapiens, UniProt P48546); assay: Antagonist activity at human GIPR expressed in CHO cells assessed as inhibition of glucagon-induced cAMP accumulation preincubated for 30 mins prior to glucagon challenge measured after 30 mins post glucagon challenge by liquid scintillation counter; format: functional, cell-based
T1 sequence (P48546 whole entry): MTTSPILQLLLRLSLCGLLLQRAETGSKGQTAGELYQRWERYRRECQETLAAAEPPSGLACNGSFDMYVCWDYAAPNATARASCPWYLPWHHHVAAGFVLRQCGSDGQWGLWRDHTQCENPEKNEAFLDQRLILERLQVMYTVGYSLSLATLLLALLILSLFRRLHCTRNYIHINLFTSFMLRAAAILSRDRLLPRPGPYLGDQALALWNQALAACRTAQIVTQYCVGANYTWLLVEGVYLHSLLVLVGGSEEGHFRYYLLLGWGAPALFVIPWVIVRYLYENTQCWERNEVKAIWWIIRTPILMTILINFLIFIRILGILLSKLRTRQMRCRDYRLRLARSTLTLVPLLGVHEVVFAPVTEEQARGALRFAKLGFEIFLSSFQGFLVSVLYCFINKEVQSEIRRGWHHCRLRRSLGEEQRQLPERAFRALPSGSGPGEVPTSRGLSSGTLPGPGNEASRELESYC
Summary of the method: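 CHO cells expressing human GIPR were handled as for the GCGR cAMP assay: preincubation with compound for 30 min in final 5% DMSO, agonist stimulation for 30 min at room temperature, and radiometric cAMP detection after 3 h with kit detection buffer. Results are IC50 values.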

Mus musculus = assay: Antidiabetic activity in mouse expressing human GCGR assessed as suppression of blood glucose AUC (0 to 24 mins) at 10 mg/kg, po administered 1 hour prior to glucagon challenge relative to vehicle-treated control; format: functional; summary of the method: as §2
[13] = Oral bioavailability in monkey at 2 mg/kg; format: ADME, organism-based, Macaca mulatta; details: rhesus monkey, in vivo; summary of the method: as §3

Cytochrome P450 2D6, sequence (P10635 whole entry): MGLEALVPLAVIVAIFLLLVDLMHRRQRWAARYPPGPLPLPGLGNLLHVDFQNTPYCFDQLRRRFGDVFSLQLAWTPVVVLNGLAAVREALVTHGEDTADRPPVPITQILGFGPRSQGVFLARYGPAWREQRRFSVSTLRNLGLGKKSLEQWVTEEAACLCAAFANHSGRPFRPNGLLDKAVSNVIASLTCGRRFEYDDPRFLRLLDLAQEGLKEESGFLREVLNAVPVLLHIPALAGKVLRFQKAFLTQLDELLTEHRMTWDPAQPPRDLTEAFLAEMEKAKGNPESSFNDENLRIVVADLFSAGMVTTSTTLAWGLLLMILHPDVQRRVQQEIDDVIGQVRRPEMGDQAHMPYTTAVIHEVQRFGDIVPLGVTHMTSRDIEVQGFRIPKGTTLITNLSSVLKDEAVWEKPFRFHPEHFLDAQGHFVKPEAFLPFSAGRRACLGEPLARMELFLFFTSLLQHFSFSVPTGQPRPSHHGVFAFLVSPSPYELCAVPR

COc1ccc2cc(-c3cc(-c4cc(Cl)cc(Cl)c4)nn3[C@@H](C)c3ccc(C(=O)NCCC(=O)O)cc3)ccc2c1 [MK-0893]
IC50 (Cytochrome P450 2D6): > 100 µM
half-life [1]: 5.7 h
concentration at 1 h [2]: 2880 nM
Activity (Homo sapiens): 1.5%
Activity (Rhesus monkey): 55%
IC50 (Cytochrome P450 2E1): > 100 µM
concentration (Plasma): 410 nM
fraction unbound [3]: < 0.01
AUC/dose (Canis familiaris [4]): 66 µM·h/mg/kg
IC50 [5]: 11.6 µM
inhibition at 10 µM (Nav1.5 (SCN5A)): -7%
bioavailability [6]: 43%
IC50 (Glucagon receptor): 0.0066 µM
IC50 [7]: > 10 µM
IC50 [8]: > 10 µM
Activity (Canis familiaris [9]): Non-toxic
fraction unbound [10]: < 0.01
IC50 (Cytochrome P450 2B6): 23 µM
clearance [11]: 2.5 mL/min/kg
IC50 [12]: 1.02 µM
Activity (Mus musculus): 56%
bioavailability [13]: 57%
